Among the data in ChEMBL document CHEMBL4346682 (Eur J Med Chem, 2019) are IC50, Kb and Activity values, retold here.

Activity calls are given as the source filed them. The calls are words filed in the database; no cut-off is given here.

Test [1] relates to HeLa. The test can be described thus: Antiproliferative activity against human HeLa cells measured after 3 days by Coulter counter method. The class given is functional, cell-based. The settings on record: 72 h.
The test system of test [2] is HMEC-1. The test can be described thus: Antiproliferative activity against human HMEC1 cells measured after 4 days by Coulter counter method. The settings on record: HMEC-1, 96 h. The format is functional, cell-based.
A further test deals with L1210. Nature of the test: Antiproliferative activity against mouse L1210 cells measured after 96 hrs by Coulter counter method. The class given is functional, cell-based. The following applies: L1210, 96 h. The method in brief:
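L1210 suspension cells seeded at 60,000 cells/well with a range of compound concentrations, grown 96 h, counted in a Coulter counter. IC50 is the concentration reducing proliferation by 50%, mean ± SD of three independent experiments.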

For another test, the system named is CCRF-CEM. Nature of the test: Antiproliferative activity against human CEM cells measured after 96 hrs by Coulter counter method. The class given is functional, cell-based. The method in brief: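 CEM suspension cells seeded at 60,000 cells/well with a range of compound concentrations, grown 96 h, then counted. Medium is DMEM with 10% FBS, 0.01 M Hepes and 1 mM sodium pyruvate, 37 °C, 5% CO2.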

Another test concerns the target Tubulin (Bos taurus) (UniProt Q6B856+Q862L2+Q862F3). Nature of the test: Binding affinity to calf brain tubulin assessed as binding constant incubated for 30 mins in presence of R-PT by fluorescence based method. A digest of the protocol:
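Competition assay with calf brain tubulin. A premixed 0.2 µM R-PT plus 0.2 µM tubulin sample was exposed to ligand at 0–70 µM in 10 mM sodium phosphate, 0.1 mM GTP, pH 7.0, incubated 30 min at 25 °C. Fluorescence read at 456 nm (excitation 374 nm). Kb fitted by competition analysis, mean of three experiments ± StdError.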

A further test concerns the target Tubulin (Homo sapiens) (UniProt P68371+Q9H4B7+P0DPH7+P68366+Q13509+Q71U36+P04350+Q3ZCM7+P07437+P68363+Q9BQE3+Q6PEY2+Q13885+Q9BVA1+Q9BUF5). The test can be described thus: Inhibition of human tubulin polymerization assessed as induction of tubulin polymerization destabilization at 30 uM by turbidimetric assay.
The subject of test [3] is HeLa. The test can be described thus: Cell cycle arrest in human HeLa cells assessed as accumulation at G2/M phase at 0.4 uM measured after 24 hrs by DAPI staining based HCS analysis. The format is functional.
The subject of test [4] is HeLa. The test can be described thus: Cell cycle arrest in human HeLa cells assessed as accumulation at G2/M phase at 0.08 uM measured after 24 hrs by DAPI staining based HCS analysis. The format is functional.
Test [5] relates to HeLa. Nature of the test: Cell cycle arrest in human HeLa cells assessed as accumulation at G2/M phase at 0.016 uM measured after 24 hrs by DAPI staining based HCS analysis. The class given is functional.
Test [6] deals with HMEC-1. The test can be described thus: Vascular disrupting activity in human HMEC1 cells at 0.4 uM after 90 mins. The class given is functional, cell-based. The method in brief: (§1)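 HMEC-1 seeded at 60,000 cells/well on matrigel (10 mg/mL, gelled 30 min at 37 °C) in DMEM with 10% FCS. After 3 h at 37 °C, once tube-like networks formed, compound was added at 2, 0.4 or 0.08 µM. After 90 min, images taken at 100× and meshes, branching points and tube length quantified.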

In test [7] the test system is HMEC-1. Nature of the test: Cell cycle arrest in human HMEC1 cells assessed as accumulation at G2/M phase at 0.08 uM measured after 24 hrs by propidium iodide based FACSCalibur flow cytometry. The class given is functional. A digest of the protocol:
(§2)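 HMEC-1 seeded at 125,000 cells/well in DMEM with 10% FBS and exposed to compound after 24 h. After another 24 h, DNA was stained with propidium iodide and analysed by flow cytometry within 3 h. Debris and clumps were gated out, and sub-G1, G1, S and G2/M fractions estimated with region markers.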
On the technique in general: Flow cytometry measures light scatter and fluorescence of single cells or particles in a stream.

Test [8] concerns HeLa. Nature of the test: Cell cycle arrest in human HeLa cells assessed as accumulation at G2/M phase at 2 uM measured after 24 hrs by DAPI staining based HCS analysis. The format is functional.
The test system of test [9] is HMEC-1. Nature of the test: Vascular disrupting activity in human HMEC1 cells at 0.08 to 2 uM after 90 mins. The class given is functional, cell-based. The method in brief:
as §1

In test [10] the test system is HMEC-1. The test can be described thus: Cell cycle arrest in human HMEC1 cells assessed as accumulation at G2/M phase at 0.4 uM measured after 24 hrs by propidium iodide based FACSCalibur flow cytometry. The class given is functional. The method in brief:
as §2

A word on the IC50: it is the concentration needed to halve the response being measured. As for `CC(=O)c1ccc(Oc2ccccc2NC(C)=C2C(=O)CC(c3ccccc3)CC2=O)cc1` (stereo unspecified), the half-maximal inhibitory concentration (IC50) was 130 nM in the test with HeLa [1], 180 nM in the test on HMEC-1 [2], 190 nM in the test with L1210 and 220 nM in the test with CCRF-CEM.

Consider `CC(Nc1ccccc1Oc1ccccc1)=C1C(=O)CC(c2ccccc2)CC1=O` (stereo unspecified), for which the IC50 with HeLa [1] was 79 nM; in the test with HMEC-1 [2] it was 160 nM; in the test with L1210, 86 nM; with CCRF-CEM, 170 nM. Further, the Kb at Tubulin (Bos taurus) is 6.46 ×10⁶ /M. Further, the outcome on Tubulin (Homo sapiens) was Active.

Take `COc1ccc(Oc2ccccc2NC(C)=C2C(=O)CC(c3ccccc3)CC2=O)cc1OC` (stereo unspecified): the IC50 with HeLa [1] worked out at 54 nM; with HMEC-1 [2], 140 nM; in the test with L1210, 65 nM; with CCRF-CEM, 160 nM. The Kb on Tubulin (Bos taurus) turned out to be 2.24 ×10⁶ /M. Moreover, the result on Tubulin (Homo sapiens) was Active.

Regarding `CC(Nc1ccccc1Oc1ccc(N)cc1)=C1C(=O)CC(c2ccccc2)CC1=O` (stereo unspecified), the IC50 in the test on HeLa [1] was 39 nM; in the test on HMEC-1 [2], 47 nM; in the test with L1210, 40 nM; in the test on CCRF-CEM, 37 nM. Also, the result with HeLa [3], in the test with HeLa [4], with HeLa [5], with HMEC-1 [6], with HMEC-1 [7] and in the test with HeLa [8] was Active. Besides, the result on Tubulin (Homo sapiens) was Active. Further, the Activity entry with HMEC-1 [9] was “Dose-dependent effect”. In addition, the Kb on Tubulin (Bos taurus) worked out at 11.8 ×10⁶ /M.

Turning to `COc1cc2c(c(OC)c1OC)-c1ccc(OC)c(=O)cc1[C@@H](NC(C)=O)CC2`, the outcome in the test with HeLa [3], with HeLa [4], in the test with HeLa [5] and in the test on HeLa [8] was Active.

Take `COc1cc([C@@H]2c3cc4c(cc3[C@H](O)[C@H]3COC(=O)[C@H]23)OCO4)cc(OC)c1OC`: the result on Tubulin (Homo sapiens) was Active.

With `COc1ccc(Oc2ccccc2NC(C)=C2C(=O)CC(c3ccccc3)CC2=O)cc1` (stereo unspecified), the IC50 came to 160 nM in the test on HeLa [1], 83 nM in the test on HMEC-1 [2], 140 nM in the test on L1210 and 120 nM in the test on CCRF-CEM. Further, the Kb on Tubulin (Bos taurus) was 5.23 ×10⁶ /M. Besides, on Tubulin (Homo sapiens), the outcome was Active.

As for `CC(Nc1ccccc1Oc1ccc(C(C)O)cc1)=C1C(=O)CC(c2ccccc2)CC1=O` (stereo unspecified), the IC50 in the test with HeLa [1] was 75 nM; in the test on HMEC-1 [2], 140 nM; with L1210, 58 nM; in the test with CCRF-CEM it was 120 nM. The Kb on Tubulin (Bos taurus) came out at 3.13 ×10⁶ /M. In addition, on Tubulin (Homo sapiens), the outcome was Active.

Consider `CCOc1ccccc1NC(C)=C1C(=O)CC(c2ccccc2)CC1=O` (stereo unspecified), for which the IC50 turned out to be 180 nM in the test on HeLa [1], 100 nM in the test with HMEC-1 [2], 190 nM with L1210 and 190 nM in the test with CCRF-CEM. For the same molecule, on Tubulin (Bos taurus), the Kb was found to be 13 ×10⁶ /M. Further, at Tubulin (Homo sapiens), the outcome was Active.

Take `CC(Nc1ccccc1Oc1cccc(F)c1)=C1C(=O)CC(c2ccccc2)CC1=O` (stereo unspecified): the IC50 in the test on HeLa [1] was 550 nM; in the test on HMEC-1 [2], 360 nM; in the test on L1210 it was 330 nM; with CCRF-CEM it was 170 nM.

Take `COc1cc(Oc2ccccc2NC(C)=C2C(=O)CC(c3ccccc3)CC2=O)ccc1N` (stereo unspecified): the IC50 in the test on HeLa [1] worked out at 33 nM; in the test with HMEC-1 [2], 29 nM; in the test on L1210, 26 nM; in the test on CCRF-CEM, 12 nM. The outcome with HMEC-1 [10], in the test with HeLa [3], with HeLa [4], in the test on HeLa [5], in the test on HMEC-1 [6] and with HeLa [8] was Active. The result on Tubulin (Homo sapiens) was Active. Also, the Activity entry in the test on HMEC-1 [9] was “Dose-dependent effect”. At Tubulin (Bos taurus), the Kb is 18.1 ×10⁶ /M.

In the case of `COc1cccc(Oc2ccccc2NC(C)=C2C(=O)CC(c3ccccc3)CC2=O)c1` (stereo unspecified), the IC50 with HeLa [1] was found to be 93 nM; in the test on HMEC-1 [2], 59 nM; in the test on L1210, 58 nM; in the test with CCRF-CEM, 41 nM. For the same molecule, the Kb on Tubulin (Bos taurus) amounted to 15.7 ×10⁶ /M. On Tubulin (Homo sapiens), the result was Active.

Regarding `CC(Nc1ccccc1Oc1ccc(Cl)cc1)=C1C(=O)CC(c2ccccc2)CC1=O` (stereo unspecified), the IC50 in the test with HeLa [1] was determined as 500 nM; with HMEC-1 [2] it was 260 nM; in the test on L1210, 250 nM; with CCRF-CEM it was 190 nM.

In the case of `CC(Nc1ccccc1Oc1cccc(N)c1)=C1C(=O)CC(c2ccccc2)CC1=O` (stereo unspecified), the IC50 in the test with HeLa [1] was 82 nM; with HMEC-1 [2] it was 41 nM; in the test on L1210 it was 53 nM; in the test with CCRF-CEM it was 42 nM. In addition, the Kb at Tubulin (Bos taurus) is 5.56 ×10⁶ /M. In addition, at Tubulin (Homo sapiens), the outcome was Active.

As to `COc1ccc(/C=C\c2cc(OC)c(OC)c(OC)c2)cc1OP(=O)(O)O` [FOSBRETABULIN DISODIUM], in the test on L1210, the IC50 was found to be 13 nM.
